# Screens (PubChem BioAssay)
# Sampled rows, rich in hits. Any-hit rate of the full collection: about 2.8%.
# PAFAH2 FP inh: PAFAH2 enzyme inhibitors, primary screen, biochemical, fluorescence polarization, human | Platelet-activating factor acetylhydrolase 2, cytoplasmic (Homo sapiens), Q99487 | recombinant PAFAH2, FP-rhodamine activity probe | inhibition, % at 3.39 µM | hit rate 0.99% among 340,000 | AID 492956, 2010;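 active = inhibition above the mean over all tested compounds plus 3 SD, cut at about 30% in these data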;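 also: inhibitors block probe labeling of enzyme so polarization drops; 0% = enzyme with DMSO and 100% = wells lacking PAFAH2 protein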
# HTRA1 inh: HTRA1 serine protease inhibitors, primary screen, biochemical, fluorescence polarization, HTS. Q92743. recombinant HTRA1, FP-rhodamine activity-based probe. inhibition, % at 5.96 µM. hit rate 0.5% among 340,000. AID 504803, 2011; in the data active = inhibition above about 36%;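 also: 0% = enzyme with DMSO and 100% = wells lacking enzyme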
# PAFAH1B2 inh: PAFAH1B2 enzyme inhibitors, primary screen, biochemical, fluorescence polarization, human; recombinant PAFAH1B2, FP-rhodamine activity probe; inhibition, % at 3.39 µM; hit rate 1.2% among 340,000; AID 492953, 2010;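 active = inhibition above the mean of all tested compounds plus 3 SD, cut at about 24% in these data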;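 also: 0% = enzyme with DMSO and 100% = wells lacking PAFAH1B2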
# ABHD4 inh: ABHD4 inhibitors, primary screen, biochemical, fluorescence polarization, mouse. purified mABHD4, FP-Rh probe fluorescence polarization. inhibition, % at 8.92 µM. hit rate 0.54% among 370,000;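 active = inhibition exceeding the mean over every tested compound plus 3 SD, cut at about 30% in these data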;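 also: 0% = plate median of compound wells and 100% = S159A mutant with DMSO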
#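 Test system: mABHD4 protein | Buffer or medium: HEPES pH 7.0 buffer, 150 mM NaCl, 0.01% Pluronic F-127 | Probe or stimulus: FP-Rh fluorescent activity-based probe, added after compound pre-incubation | Timing: Pre-incubation 45 min, probe exposure 60 min, at 25 °C | Technique: Fluorescence polarization, excitation 525 nm, emission 598 nm, BODIPY TMR filters | Repeats: Single well per compound (singlicate)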
# pPAFAH inh: pPAFAH enzyme inhibitors, primary screen, biochemical, fluorescence polarization, human; Platelet-activating factor acetylhydrolase (Homo sapiens), Q13093; recombinant pPAFAH, FP-rhodamine probe fluorescence polarization; inhibition, % at 3.39 µM; hit rate 1.5% among 330,000;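 active = inhibition above the mean inhibition across the screen plus 3 SD, cut at about 25% in these data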;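 also: inhibitors block binding of the rhodamine activity-based probe so polarization drops; 0% = enzyme with DMSO and 100% = wells lacking pPAFAH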
# Target sequence (Q13093 whole entry, looked up): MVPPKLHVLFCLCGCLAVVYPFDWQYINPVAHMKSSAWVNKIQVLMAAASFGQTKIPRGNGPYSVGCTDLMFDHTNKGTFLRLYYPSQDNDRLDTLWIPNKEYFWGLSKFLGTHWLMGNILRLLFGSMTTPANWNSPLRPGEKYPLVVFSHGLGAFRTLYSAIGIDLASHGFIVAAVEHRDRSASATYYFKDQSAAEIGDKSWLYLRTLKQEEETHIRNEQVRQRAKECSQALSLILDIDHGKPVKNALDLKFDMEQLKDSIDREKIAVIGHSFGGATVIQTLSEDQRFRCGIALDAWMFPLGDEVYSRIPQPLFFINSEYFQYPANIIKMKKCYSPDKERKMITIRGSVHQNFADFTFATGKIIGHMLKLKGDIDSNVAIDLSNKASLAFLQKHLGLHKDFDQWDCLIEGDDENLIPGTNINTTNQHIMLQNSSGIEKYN
# PAFAH1B3 FP inh: PAFAH1B3 enzyme inhibitors, primary screen, biochemical, fluorescence polarization, human | inhibition, % at 3.39 µM | hit rate 0.28% among 340,000 | Platelet-activating factor acetylhydrolase IB subunit alpha1 (Homo sapiens), Q15102 | AID 492972, 2010 | recombinant PAFAH1B3, FP-rhodamine probe;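 active = inhibition above the screen-wide average of all tested compounds plus 3 SD, cut at about 25% in these data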;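 also: 0% = enzyme with DMSO only and 100% = wells lacking PAFAH1B3 protein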
# An asterisk follows results filed as active; . = no result given.
SMILES,PAFAH2 FP inh,HTRA1 inh,PAFAH1B2 inh,ABHD4 inh,pPAFAH inh,PAFAH1B3 FP inh
CCOC(=O)[C@@]12CCCC3=C1N(CCC3)C(=O)[C@H]2CC(=O)NCc1ccccc1,.,.,.,7,.,.
CCOC(=O)N1CCN(C(=O)C[C@@H]2C(=O)N(CCc3ccc(Cl)cc3)/C3=C/CCCCC[C@@]32C(=O)OCC)CC1,.,.,.,6,.,.
Nc1ccc2nc(-c3ccccn3)[nH]c2c1,1,27,-3,11,10,11
C/C(=N/OC(=O)C1CC1c1ccccc1)c1ccccc1 (stereo not drawn),32*,-2,46*,2,13,6
COc1ccc(C)cc1NC(=O)CN1CCN(S(=O)(=O)c2ccc(C(C)C)cc2)CC1,0,0,0,-3,2,3
CC[C@@]1(c2ccc(C)cc2)C(=O)N(C(=O)OC)N1C(=O)OC,.,.,.,0,.,.
CC(=O)Nc1ccc(NC(=O)C(C)OC(=O)C(C)SCC(=O)Nc2ccc(F)cc2)cc1 (stereo not drawn),4,-10,-1,0,3,6
O=C(OC12CCCN(C1)/C(=C/c1ccccc1)C2)c1ccc(F)cc1 (stereo not drawn),.,.,.,-5,.,.
O=S(=O)(NCCc1cccs1)c1ccc(Br)cc1,6,-11,25*,-2,-1,2
O=C(CSc1nc2ccccc2n1-c1ccccc1)NCC1CCCO1 (stereo not drawn),4,-10,-1,0,28*,2
Clc1cccc(-c2ccc(/C=N/n3cnnc3)o2)c1,-6,-13,7,-1,-3,9
CCCNC(=O)C1CCN(S(=O)(=O)c2ccc(Br)cc2)CC1,5,6,25*,1,0,4
O=C(O)c1ccc(NC(=O)c2cccc(C(=O)Nc3ccc(C(=O)O)cc3)n2)cc1,20,29,31*,-15,8,40*
CC(C)(C)c1cc(OS(C)(=O)=O)ccc1O,-3,-7,10,-7,4,7
COc1ccc2cc3c(N)c(C(=O)NCc4ccco4)sc3nc2c1,10,-15,-1,4,8,1
O=C(COc1cc(O)c2c(=O)cc(-c3ccccc3)oc2c1)c1cccc([N+](=O)[O-])c1,-7,-6,25*,2,1,3
O=C(O)c1cc(O)ccc1NC(=O)C(c1ccccc1)c1ccccc1,-1,-8,24*,-1,12,7
Cc1occc1C(=O)NNS(=O)(=O)c1ccc(Cl)cc1,3,3,19,-7,6,5
O=C(O)c1cc(S(=O)(=O)NC(Cc2c[nH]c3ccccc23)C(=O)O)ccc1Cl (stereo not drawn),7,11,25*,7,6,5
COc1ccc(Cl)cc1NC(=O)CN(C)C(=O)CCSc1ccc(C)cc1,7,-9,26*,-14,-2,6
CCN(CC(=O)NCc1ccc(Cl)cc1)C(=O)CSc1ccc(Br)cc1,11,-13,26*,-5,9,3
O=C(NCCSCc1ccc(Cl)cc1)c1cccs1,1,-15,25*,-2,8,12
Cc1cccc(C(=O)O/N=C/c2ccc(Br)cc2)c1,73*,-15,37*,-3,18,0
O=C(O)CN1C(=O)/C(=C\c2cccc(OCc3ccc(Cl)cc3Cl)c2)SC1=S,25,-112,25*,-25,.,1
COc1ccc(C)cc1NC(=O)c1ccc(NS(=O)(=O)c2cccs2)cc1,6,3,-2,-12,32*,-4
SMILES,PAFAH2 FP inh,HTRA1 inh,PAFAH1B2 inh,ABHD4 inh,pPAFAH inh,PAFAH1B3 FP inh
Cc1ccc(-c2[nH]c(-c3ccc(C(=O)O)cc3)nc2-c2ccccc2)cc1,2,-15,6,11,31*,1
Cc1cc(NCCc2ccc(Cl)cc2)n2ncnc2n1,-3,1,24*,-1,4,-3
CCN(Cc1ccccc1)C(=O)CCc1nnc(CCCc2ccccc2)o1,-8,-2,26*,6,1,10
Cc1ccc(OCCC(=O)OCC(=O)N2CCN(S(=O)(=O)c3ccc(Cl)cc3)CC2)cc1,-6,3,28*,-7,16,4
Cc1cc(NC(=O)CCC(=O)N(c2ccccc2)C2(C(=O)NC3CCCCC3)CCCC2)no1,1,-4,26*,-4,5,7
FC(F)(F)c1cccc(NC(=S)NNC(=S)NCc2ccccc2)c1,14,19,19,11,48*,16
COC(=O)[C@]12C[C@H](CC(=O)NCc3cccc(C(F)(F)F)c3)C(=O)N(CCC3=CCCCC3)C1=C[C@H](C(C)C)O[C@@H]2C1CC1,.,.,.,-9,.,.
Cc1cc(/C=C2\SC(=S)NC2=O)c(C)n1-c1ccccc1,.,.,.,8,30*,.
COC(=O)[C@@H]1[C@H](O[Si](C)(C)C(C)(C)C)[C@H]2O[C@H]2C[C@H]1S(=O)(=O)c1ccccc1,.,.,.,4,.,.
Cc1nnc(NS(=O)(=O)c2ccc(N)cc2)s1,-5,2,4,-5,1,4
O=[N+]([O-])c1cccc(S(=O)(=O)NCCc2cccs2)c1,4,-1,10,2,6,6
O=S(=O)(c1ccc(S(=O)(=O)N2CCC3(CC2)OCCO3)cc1)N1CCCC1,1,-3,5,1,2,2
Cc1ccc2c(c1)C=CC(C)N2C(=O)c1ccccc1 (stereo not drawn),4,2,32*,-2,-2,3
CN1C(=O)c2cc(NC(=O)c3ccccc3)ccc2OC[C@H]2O[C@@H](CC(=O)NCC3CC3)CC[C@@H]21,.,.,.,13,.,.
Cc1cccc(C)c1NC(=S)NCCSc1ccc(Cl)cc1,11,-24,25*,-4,1,-5
CCC[C@H]1[C@@H](N(C)Cc2cccs2)CC[C@@]23CCCN2C(=O)CCC[C@@H]13,.,.,.,-9,.,.
O=C(COC(=O)c1c[nH]c2ccccc12)Nc1ccc(F)cc1,77*,-14,0,-9,30*,1
CCOC(=O)C1=NOC(C(=O)Nc2cc(C)cc(C)c2)(C(=O)C2CC2)C1 (stereo not drawn),.,.,.,0,.,.
CCCN1C(=O)/C(=C/c2c(NCCCOC(C)C)nc3c(C)cccn3c2=O)SC1=S,-9,-4,-5,.,-7,4
OCCN1CCN(c2ncnc3c2c(-c2ccccc2)cn3-c2ccc(F)cc2)CC1,-5,2,-1,-3,25*,4
O=C(c1c[nH]c2ccc(S(=O)(=O)N3CCOCC3)cc2c1=O)N1CCCC1,-2,-3,15,1,3,4
